# Bioassay records from PubChem BioAssay.
# NR2E3 ag-1 = NR2E3 (human) agonism | 320,000 tested, 0.12% active | inhibition of corepressor binding, % at 4.78 µM | GST-NR2E3/biotin-RetCOR TR-FRET, 1536-well | Q9Y5X4;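 active means percent inhibition above the cutoff of mean plus 3 SD of all tested compounds, set per screening campaign, cut at about 20% in these data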;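 further: 0% = DMSO wells and 100% = biotin wells as full block of FRET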
#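 Assay system: NR2E3–RetCOR corepressor complex. Quantity: 1.35 nM GST-NR2E3. Buffer or medium: pH 7.5 Tris-based buffer. Reagent: biotinylated RetCOR corepressor at 7 nM final. Schedule: 5 h at 4 °C. Detection: TR-FRET, emission read at 617 and 671 nm. Replicates: one well per compound, singlicate testing.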
# COUP-TFII inh = NR2F2 (human) inhibition, primary screen | P24468 | HEK293T NGFI-A luciferase reporter, luminescence | 370,000 tested, 0.7% active | inhibition, % at 8.6 µM;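 active means inhibition above a per-plate cutoff, mean inhibition of test wells between control levels plus 3 SD, cut at about 38% in these data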;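 further: cells cotransfected with COUP-TFII expression vector driving the NGFI-A reporter; 0% = median of COUP-TF2 test wells and 100% = reporter-only cells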
# CHT block = inhibits the human high affinity choline transporter; Q9GZV3; CHT-expressing cells, membrane potential dye, choline response; stronger effect = lower value; B-score at 10 µM; 310,000 tested, 0.86% active; AID 488975;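 active means B-score over 3 SD under the library average, and starting fluorescence ratio not unusually high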;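 further: choline stimulus applied at its EC90 after an EC20 pre-addition; B-score computed on integrated fluorescence ratio after choline addition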
# Target sequence (Q9GZV3 whole entry, looked up): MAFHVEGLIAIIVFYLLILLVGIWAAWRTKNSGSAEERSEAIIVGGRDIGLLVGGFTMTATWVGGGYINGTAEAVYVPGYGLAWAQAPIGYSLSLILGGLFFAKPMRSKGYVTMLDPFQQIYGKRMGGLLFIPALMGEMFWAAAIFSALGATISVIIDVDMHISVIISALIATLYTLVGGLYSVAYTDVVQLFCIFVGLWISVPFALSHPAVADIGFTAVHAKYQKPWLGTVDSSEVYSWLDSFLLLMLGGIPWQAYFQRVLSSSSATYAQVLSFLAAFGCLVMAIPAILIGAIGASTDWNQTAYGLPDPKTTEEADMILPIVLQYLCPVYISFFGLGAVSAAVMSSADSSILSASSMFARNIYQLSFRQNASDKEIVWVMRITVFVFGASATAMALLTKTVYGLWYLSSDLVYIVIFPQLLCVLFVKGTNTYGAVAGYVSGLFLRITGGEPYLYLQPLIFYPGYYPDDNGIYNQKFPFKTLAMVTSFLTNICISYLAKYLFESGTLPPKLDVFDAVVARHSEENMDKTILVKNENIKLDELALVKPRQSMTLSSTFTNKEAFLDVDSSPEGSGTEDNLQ
# NR2E3 ag-2 = activates human NR2E3 receptor. CHO-S Gal4-NCOR/VP16-NR2E3 two-hybrid, luciferase. inhibition of corepressor binding, % at 3.98 µM. 360,000 tested, 0.35% active;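 active means inhibition above the mean of all tested compounds plus 3 SD, cut at about 70% in these data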;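 further: 0% = DMSO with NR2E3 transfected cells and 100% = cells lacking NR2E3 construct; higher means lower luciferase signal from less NR2E3 corepressor binding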
# CHT PAM = allosteric activators of human choline transporter CHT; Q9GZV3; CHT-expressing cells, membrane potential dye, choline EC20; stronger effect = higher value; LV-AA mutant CHT in HEK293 cells; B-score at 10 µM; 310,000 tested, 0.49% active; AID 488977;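 active means initial fluorescence not abnormally high and integrated response B-score, plate-corrected, over 3 SD above library mean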
# GalR3 antagonist = human GalR3 antagonism. O60755. HEK293 GalR3-CNG cAMP membrane potential fluorescence; galR3 body fused to GalR1 C-terminus. inhibition, % at 3 µM. 360,000 tested, 0.44% active. AID 651719;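 active means inhibition above the screen-wide average plus 3 SD, cut at about 13% in these data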;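 further: forskolin and galanin both at EC90 stimulate the cells; cAMP rise reported by CNG channel membrane potential dye signal; 0% = forskolin plus galanin with DMSO and 100% = forskolin alone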
# NR2E3 ag confirm = confirmation of human NR2E3 agonists | shares compounds with NR2E3 ag-2 | CHO-S mammalian two-hybrid NR2E3-NCOR, luciferase luminescence | inhibition, % at 3.98 µM | 2,300 tested, 51% active | AID 624378;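 active means average inhibition above a cutoff equal to the mean inhibition of all tested compounds plus one SD, cut at about 70% in these data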;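 further: 0% = DMSO in NR2E3 cells and 100% = DMSO in cells lacking NR2E3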
# VP16 counter = reduces GAL4-VP16 reporter signal in NR2E3 counterscreen; shares compounds with NR2E3 ag-2; CHO-S GAL4-VP16 luciferase reporter, luminescence; inhibition, % at 3.98 µM; 2,300 tested, 29% active; AID 624379;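 active means mean inhibition above a cutoff equal to the average over all tested compounds plus one standard deviation, cut at about 70% in these data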;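 further: luciferase from a UAS reporter driven by GAL4-VP16 transactivation; 0% = DMSO with VP16-transfected cells and 100% = DMSO with cells lacking VP16; higher means less reporter light so more repression of VP16 activity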
# * = called active by the depositor; i = inactive; nt = no result given. Most compounds without a hit are left out; they make up all but 2.3% or so of the library.
SMILES,NR2E3 ag-1,COUP-TFII inh,CHT block,NR2E3 ag-2,CHT PAM,GalR3 antagonist,NR2E3 ag confirm,VP16 counter
O=C(O)CC1(CC(=O)Nc2cc(C(F)(F)F)cc(C(F)(F)F)c2)CCCCC1,-1,-8,i,58,i,-3,88*,45
CC1=C(O)c2ccccc2C(=O)C1=O,nt,10,nt,53,nt,-6,85*,49
O=c1[nH]c(=O)n(C2OC(CO)C(O)C2O)cc1F (stereo not given),nt,nt,nt,49,nt,nt,17,6
Cc1ccccc1CC(=O)Nc1nnc(-c2cccnc2)s1,nt,4,nt,nt,nt,nt,nt,nt
CCn1ccc(=N)cc1,-3,19,i,-18,i,7,nt,nt
CCC(NC(=O)c1ccc2nc(Cc3ccc(OC)cc3)oc2c1)c1ccncc1 (stereo not given),-3,30,i,67,i,-7,83*,61
O=C(NCc1ccccc1CN1CCCC1)c1cccc(N2CCCC2=O)c1,6,-1,nt,78*,nt,-5,-7,-9
CCOC(=O)c1c(NC(=O)CN(CC)CC)sc2c1CCN(C(=O)OCC)C2,1,12,i,-21,i,-12,nt,nt
COC(=O)C[C@@H]1CC[C@H]2[C@@H](COc3ccc(NC(=O)c4ccc(Cl)cc4)cc3C(=O)N2C)O1,nt,-5,nt,nt,nt,nt,nt,nt
c1ccc2c(c1)NC1(CCCCCC1)n1c-2nc2ccccc21,0,-54,i,-45,i,-5,nt,nt
COc1cc(/C=N/NC(=O)c2sc(N)c(C#N)c2C)cc(Br)c1O,-2,-22,i,60,i,-6,4,-6
CC(C)N1CCc2c(sc(NC(=O)c3ccc([N+](=O)[O-])o3)c2C(N)=O)C1,2,-6,i,48,i,-3,84*,50
O=C(Nc1ccccc1)c1ccccc1NS(=O)(=O)c1ccc(Cl)s1,1,-3,i,102*,i,-4,99*,86*
CCOC(=O)Cc1c(C)nc2c(-c3ccccc3)cnn2c1C,1,-45,i,-14,i,-5,nt,nt
Cc1ccccc1Cn1nnc(C(=O)Nc2cccc(C)c2C)c1N,4,-18,i,66,i,-6,87*,36
CCOC(=O)[C@]12CCCCC/C=C\1N(Cc1ccc(OC)cc1)C(=O)[C@H]2CC(=O)N1CCSCC1,nt,7,nt,nt,nt,nt,nt,nt
CCOc1ccc(S(=O)(=O)N2CCC(C(=O)N3CCN(c4ccccc4F)CC3)CC2)cc1C,-2,16,i,48,i,2,6,44
CCOc1ccc(CCNC(=O)COC(=O)Cc2ccc(F)cc2)cc1OCC,2,12,i,59,i,-1,22,13
Nc1cc(S(=O)(=O)Nc2ccc(Cl)cc2)ccc1N1CCOCC1,-1,37,i,55,i,2,85*,64
COc1ccc(CN2C(=O)CSCCC2(C)c2nnnn2-c2c(C)cccc2C)cc1 (stereo not given),nt,-10,nt,nt,nt,nt,nt,nt
O=C(c1cccc(-c2cncc3nccn23)c1)N1CCOCC1,nt,4,nt,-9,nt,-5,nt,nt
COCCCN(Cc1cccs1)S(=O)(=O)c1csc(C(N)=O)c1,4,4,i,-4,i,-8,nt,nt
CCCC1CCC2(CC1)CCC2OC(=S)Nc1ccc(I)cc1 (stereo not given),nt,-10,nt,nt,nt,nt,nt,nt
Cc1cc2nc(-c3cccc(Cl)c3)c(Cc3ccccc3)n2c(C)c1Br,nt,nt,nt,60,nt,nt,29,-15
COc1ccccc1OCC(=O)NN=C(Cc1ccccc1)Cc1ccccc1,1,-14,i,-58,i,-6,nt,nt
SMILES,NR2E3 ag-1,COUP-TFII inh,CHT block,NR2E3 ag-2,CHT PAM,GalR3 antagonist,NR2E3 ag confirm,VP16 counter
CCOc1ccc(-n2c(COc3ccccc3)nnc2SCC(=O)Nc2ccc(OCc3ccccc3)cc2)cc1,nt,3,nt,nt,nt,nt,nt,nt
COc1ccccc1NC(=O)c1ccc(C)c(S(=O)(=O)N2CCCCC2)c1,0,29,i,-17,i,1,nt,nt
c1ccc(CNc2nc(-c3ccccn3)nc3ccccc23)cc1,-3,25,i,95*,i,-10,99*,59
COc1ccc(-n2c(SCC(=O)Nc3ccc(OCc4ccccc4)cc3)nnc2-c2ccc(C)cc2)cc1,nt,-15,nt,nt,nt,nt,nt,nt
O=c1cc(C(F)(F)F)[nH]c2ccc(C(F)(F)F)cc12,-2,3,i,93*,i,-3,101*,91*
CCOC(=O)c1cnc2c(OC)cccc2c1N1CCN(c2ccccc2OC)CC1,-3,2,i,-15,i,1,nt,nt
COc1ccc(NC(=O)c2cc(C3CCCCN3C(=O)Cc3ccc(N(C)C)cc3)on2)c(C)c1 (stereo not given),nt,14,nt,-3,nt,-4,nt,nt
Cn1c2c(c(=O)n(C)c1=O)C(C(F)(F)F)(C(F)(F)F)N=C(c1ccc(Cl)cc1)N2,1,nt,i,98*,i,nt,99*,90*
CCOC(=O)c1cc(-c2ccccc2)n(CCC(=O)O)c1C,2,10,i,-2,i,-3,nt,nt
COc1ccc(NS(=O)(=O)c2ccc(C(=O)N3CCN(c4ccc(F)cc4)CC3)cc2)cc1,nt,19,nt,75*,nt,-6,74*,65
O=C(NC1CCCCN(Cc2ccc(OC(F)(F)F)cc2)C1=O)c1cccc(F)c1 (stereo not given),nt,12,nt,nt,nt,nt,nt,nt
Cc1cccc(-c2cccc3c4c([nH]c23)[C@@H]2C[C@H](N(C)C(=O)Nc3ccccc3)[C@H]([C@H](C)O)C(=O)N2CC4)c1,nt,-2,nt,nt,nt,nt,nt,nt
O=C(Nc1ccc(Cn2cccn2)cc1)c1ccc(COc2ccccc2Br)cc1,-4,24,i,64,i,-8,86*,-15
Cc1ccc(NC(=O)C2(C)CCN2C(=O)Cc2ccc(-c3ccccc3)cc2)cc1 (stereo not given),nt,26,nt,69,nt,-7,88*,68
CC1=CCC(C(=O)O)C(C(=O)Nc2ccc(-c3nc4ccc(C)cc4s3)cc2)C1 (stereo not given),2,-63,i,50,i,-3,55,-37
CC(=O)NC(c1cccs1)c1cc([N+](=O)[O-])c2cccnc2c1O (stereo not given),2,-1,i,81*,i,-5,98*,54
CCCOc1ccc(F)cc1-c1cc(C(=O)NCc2ccc(C(F)(F)F)cc2)[nH]n1,nt,nt,nt,52,nt,nt,6,17
CC(C)C[C@@H](CN1CCCC1CN1C(=S)NC[C@@H]1Cc1ccc(O)cc1)N1C[C@H](Cc2ccccc2)N(CCc2ccccc2)C1=S (stereo not given in full),nt,-14,nt,-18,nt,-5,nt,nt
Nn1c(SCc2ccc([N+](=O)[O-])cc2)nnc1-c1n[nH]c2c1CCC2,nt,-2,nt,nt,nt,nt,nt,nt
